Data taken from PMC3016154 (Journal of biomolecular screening, 2010).

Legend:
[1] = test system: EAAT2 protein expression (human EAAT2 transcripts with the 1091-nucleotides 5′ UTR); test: Cell-based ELISA for EAAT2 protein expression in PA-EAAT2 cells; conditions: retinoic acid 1.5 μg/mL, 384-well format, vs DMSO
Method in brief: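 PA-EAAT2 cells at 8000/well, grown 36 h in 2% FBS DMEM with geneticin, then switched to serum-free DMEM/geneticin and exposed 72 h (0.20% DMSO final). Fixed 2 h in 4% formaldehyde; peroxide quench, milk block; rabbit anti-EAAT2 1:2000 overnight at 4°C, HRP anti-rabbit 1:6000 for 2 h; chemiluminescence read at 40 min. % activation vs DMSO wells; EC50 from 12-point 3-fold series, […], quadruplicate.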

EAAT2 = conditions: cited from earlier work
EAAT2 protein expression = conditions: mice, intraperitoneal injection; cited from earlier work

Structure (SMILES): CC1=C(/C=C/C(C)=C/C=C/C(C)=C/C(=O)O)C(C)(C)CCC1 [retinoic acid]
- PA-EAAT2 cell signal increase [1]: 2- to 3.5 fold

Structure (SMILES): C[C@]12C[C@H](O)[C@H]3[C@@H](CCC4=CC(=O)CC[C@@]43C)[C@@H]1CC[C@@H]2C(=O)CO [corticosterone]
- translational activator of EAAT2 (EAAT2): translational activator of EAAT2

Structure (SMILES): CO/N=C(\C(=O)N[C@@H]1C(=O)N2C(C(=O)O)=C(CSc3nc(=O)c(=O)[nH]n3C)CS[C@H]12)c1csc(N)n1 [ceftriaxone, Ceftriaxone]
- induction of EAAT2 protein expression or glutamate uptake activity (EAAT2 protein expression): only slightly induces
